The text below walks through data of article PMC7941214 (Journal of medicinal chemistry, 2019).

Data set [1] has as its system E. cloacae NCTC 13405. Description: Broth microdilution MIC/MBC, E. cloacae. The following applies: for MIC E. cloacae NCTC 13405: value before the parentheses, two values = two repeats; for MBC E. cloacae NCTC 13405: value in parentheses. It is filed as cell-based, Enterobacter cloacae. The procedure, abridged:
(§1)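 CLSI broth microdilution in cation-adjusted Mueller–Hinton broth. Log-phase cultures were diluted to 7.5 × 10^5 CFU/mL, then mixed 1:1 with 2-fold serial dilutions of gold complexes from DMSO or water stocks, in triplicate, and held 37 °C, 18 h, static. MIC: lowest concentration giving >90% inhibition by OD600 against medium-only and bacteria-only wells. […] E. coli ATCC 25922 quality control was checked each run with ciprofloxacin and […].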
In general terms: Broth dilution looks for growth in wells or tubes with falling amounts of substance.

Data set [2] concerns P. aeruginosa NCTC 13437. Description: Broth microdilution MIC/MBC, P. aeruginosa. The following applies: for MIC P. aeruginosa NCTC 13437: value before the parentheses, two values = two repeats. Format: cell-based, Pseudomonas aeruginosa. The procedure, abridged:
as §1

The test system of data set [3] is S. aureus JE2 (USA300). Description: Broth microdilution MIC/MBC, S. aureus. Format: cell-based, Staphylococcus aureus. The following applies: for MIC S. aureus JE2 (USA300): value before the parentheses, two values = two repeats; for MBC S. aureus JE2 (USA300): value in parentheses. The procedure, abridged: as §1
In data set [4] the test system is E. faecium ATCC 700221. As to the kind of experiment: Broth microdilution MIC/MBC, E. faecium. Format: cell-based, Enterococcus faecium. The following applies: for MIC E. faecium ATCC 700221: value before the parentheses, two values = two repeats; for MBC E. faecium ATCC 700221: value in parentheses. The procedure, abridged:
as §1

The test system of data set [5] is A. baumannii NCTC 13420. As to the kind of experiment: Broth microdilution MIC/MBC, A. baumannii. Format: cell-based, Acinetobacter baumannii. The following applies: for MIC A. baumannii NCTC 13420: value before the parentheses, two values = two repeats; for MBC A. baumannii NCTC 13420: value in parentheses.
Data set [6] is described as follows: Log P determination. The following applies: n-octanol/water, Au by FAAS.
Data set [7] concerns K. pneumoniae ATCC 700603. As to the kind of experiment: Broth microdilution MIC/MBC, K. pneumoniae. It is filed as cell-based, Klebsiella pneumoniae. The following applies: for MIC K. pneumoniae ATCC 700603: value before the parentheses, two values = two repeats; for MBC K. pneumoniae ATCC 700603: value in parentheses. The procedure, abridged:
as §1

The subject of data set [8] is E. coli ATCC 25922. Description: Broth microdilution MIC/MBC, E. coli. It is filed as cell-based, Escherichia coli. The following applies: for MIC E. coli ATCC 25922: value before the parentheses, two values = two repeats; for MBC E. coli ATCC 25922: value in parentheses. The procedure, abridged: as §1

“And” between values parts separate entries of the source, which are not always exact repeats. Identical values can stand only once.

As usually defined, the log P is the decadic logarithm of the partition coefficient of the neutral form, usually between octanol and water. High values mean higher lipophilicity, low ones lower lipophilicity.

Turning to `C[PH](C)(C)[Au][S]C1OC(CO)C(O)C(O)C1O` [Compound 38, (1-Thioβ-D-galatopyranosato)(trimethylphosphine) Gold(I)], in data set [1], the “MIC E. cloacae NCTC 13405” value was 4.5 µM and 4 µM; the “MBC E. cloacae NCTC 13405” value is 4.5 µM and 4 µM. In addition, the “MIC P. aeruginosa NCTC 13437” value in data set [2] was above 547 µM. Also, in data set [3], the MIC S. aureus JE2 (USA300) is 0.3 µM and the MBC S. aureus JE2 (USA300) is 0.3 µM. In data set [4], the “MIC E. faecium ATCC 700221” value is 0.3 µM and 0.5 µM; the “MBC E. faecium ATCC 700221” value was found to be 0.5 µM. Besides, in data set [5], the “MIC A. baumannii NCTC 13420” value is 17 µM and 9 µM; the “MBC A. baumannii NCTC 13420” value came to 17 µM. For the same compound, the “log P” value in data set [6] is reported as −1.88. Also, in data set [7], the “MIC K. pneumoniae ATCC 700603” value is 34 µM and the “MBC K. pneumoniae ATCC 700603” value is 34 µM. Moreover, in data set [8], the MIC E. coli ATCC 25922 amounted to 9 µM and the MBC E. coli ATCC 25922 came to 9 µM.
For the compound `C[PH](C)(C)[Au][S]C1OC(CO)C(O)C(O)C1O` [Compound 37, (1-Thio-β-D-glucopyranosato)(trimethylphosphine) Gold(I)], in data set [1], the “MBC E. cloacae NCTC 13405” value was found to be 17 µM. In data set [2], the “MIC P. aeruginosa NCTC 13437” value is above 547 µM. In data set [3], the “MIC S. aureus JE2 (USA300)” value was 0.3 µM and 0.5 µM; the “MBC S. aureus JE2 (USA300)” value was found to be 1 µM. For the same compound, in data set [4], the “MIC E. faecium ATCC 700221” value was 0.3 µM and 0.5 µM; the “MBC E. faecium ATCC 700221” value is 0.5 µM. The “MBC A. baumannii NCTC 13420” value in data set [5] stood at 17 µM. Also, the lipophilicity (log P) in data set [6] was −1.63. In addition, in data set [7], the MIC K. pneumoniae ATCC 700603 came to 34 µM and the MBC K. pneumoniae ATCC 700603 was found to be 34 µM. Moreover, in data set [8], the MIC E. coli ATCC 25922 was 9 µM and the MBC E. coli ATCC 25922 was 9 µM.
Turning to `Fc1ccc([PH+](c2ccc(F)cc2)c2ccc(F)cc2)cc1.[Cl][Au]` [Compound 29, (Tris(4-fluorophenyl)phosphine)gold Chloride], the “MIC E. cloacae NCTC 13405” value in data set [1] was above 467 µM. The “MIC P. aeruginosa NCTC 13437” value in data set [2] was above 467 µM. In addition, in data set [4], the “MIC E. faecium ATCC 700221” value was 2 µM and 4 µM; the “MBC E. faecium ATCC 700221” value is 4 µM. In data set [5], the “MIC A. baumannii NCTC 13420” value is 29 µM and 58 µM; the “MBC A. baumannii NCTC 13420” value turned out to be 233 µM. Also, in data set [6], the “log P” value was above 4.04. Also, the “MIC K. pneumoniae ATCC 700603” value in data set [7] is above 467 µM. For the same compound, the “MIC E. coli ATCC 25922” value in data set [8] is above 467 µM.
`CC[P+](CC)(CC)[Au-][S]CC(=O)OC` [Compound 22, (Methyl Mercaptoacetatato)(triethylphosphine) Gold(I)]: in data set [1], the “MIC E. cloacae NCTC 13405” value worked out at 38 µM and the “MBC E. cloacae NCTC 13405” value worked out at 152 µM. For the same compound, the MIC P. aeruginosa NCTC 13437 in data set [2] stood at 305 µM. For the same compound, the MBC P. aeruginosa NCTC 13437 in data set [2] (value in parentheses) came to 305 µM. In data set [3], the “MIC S. aureus” value is on record as “in the nanomolar range” and the “MBC S. aureus JE2 (USA300)” value came out at 0.02 µM. The “MBC E. faecium ATCC 700221” value in data set [4] turned out to be 0.6 µM. Also, in data set [5], the “MIC A. baumannii NCTC 13420” value came to 19 µM and the “MBC A. baumannii NCTC 13420” value amounted to 76 µM. Moreover, the lipophilicity (log P) in data set [6] was 1.75. Moreover, in data set [7], the MIC K. pneumoniae ATCC 700603 came to 76 µM and the MBC K. pneumoniae ATCC 700603 worked out at 76 µM. In addition, in data set [8], the MIC E. coli ATCC 25922 came out at 76 µM and the MBC E. coli ATCC 25922 was 76 µM.
Consider `CC(=O)OCC1O[C@@H]([S][Au-][P+](c2ccc(C(F)(F)F)cc2)(c2ccc(C(F)(F)F)cc2)c2ccc(C(F)(F)F)cc2)C(OC(C)=O)[C@@H](OC(C)=O)[C@@H]1OC(C)=O` (stereo partly drawn) [Compound 36, (2,3,4,6-Tetra-O-acetyl-1-thio-β-D-glucopyranosato)(tris(4-(trifluoromethyl)phenylphosphine)) Gold(I)], for which the “MIC E. cloacae NCTC 13405” value in data set [1] is above 249 µM. Besides, the “MIC P. aeruginosa NCTC 13437” value in data set [2] was above 249 µM. In data set [3], the “MIC S. aureus JE2 (USA300)” value turned out to be 4 µM and the “MBC S. aureus JE2 (USA300)” value stood at 8 µM. Further, in data set [4], the “MIC E. faecium ATCC 700221” value was 31 µM and the “MBC E. faecium ATCC 700221” value is 62 µM. In addition, the “MIC A. baumannii NCTC 13420” value in data set [5] is above 249 µM. Further, the “log P” value in data set [6] is reported as above 3.55. Moreover, in data set [7], the “MIC K. pneumoniae ATCC 700603” value was above 249 µM. Also, the “MIC E. coli ATCC 25922” value in data set [8] is above 249 µM.
